Measured values: ChEMBL document CHEMBL3585262, “(-)-α-Bisabolol, a Promising Oral Compound for the Treatment of Visceral Leishmaniasis” (J Nat Prod, 2015)
Active and inactive are the calls of the source. The calls are words filed in the database; no cut-off is given here.

Legend:
Leishmania infantum [1] = assay: Antileishmanial activity against Leishmania infantum MHOM/ES/2007/DP532JFJ infected in mouse BMDM cells assessed as reduction in intracellular amastigotes after 48 hrs; format: functional, organism-based
Procedure, shortened: (§1)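 Bone-marrow-derived macrophages from ICR (CD-1) mice, differentiated with L929-conditioned medium, plated 4 × 10^6 per well on coverslips and allowed to adhere 1 day. Infected with stationary-phase promastigotes at 10:1 parasite/macrophage, then exposed to 25–1000 μM for 48 h (0.5% DMSO). Giemsa-stained, infection percentage counted by microscopy. IC50 from linear regression of infection reduction; at least triplicate.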

Leishmania donovani [2] = assay: Antileishmanial activity against Leishmania donovani MHOM/IN/00/LEM138 infected in mouse BMDM cells assessed as reduction in intracellular amastigotes after 48 hrs; format: functional, organism-based; procedure, shortened: as §1
[3] = (§2) Cytotoxicity against mouse L929 cells after 72 hrs by trypan blue assay; format: cell-based; conditions: L929 cells
Procedure, shortened: (§3)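 L929 fibroblasts were plated at 5 × 10^4/well in RPMI-1640 with 10% FBS at 37 °C, 5% CO2. They were exposed to 25–1000 μM compound, with diluent controls, for 72 h. Cells were mixed 1:1 with 0.4% trypan blue and live and dead cells counted in a hemocytometer. Survival was expressed relative to controls and CC50 approximated.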

[4] = (§4) Selectivity index, ratio of CC50 for mouse L929 cells to IC50 for Leishmania infantum MHOM/ES/2007/DP532JFJ; format: functional
[5] = (§5) Selectivity index, ratio of CC50 for mouse L929 cells to IC50 for Leishmania donovani MHOM/IN/00/LEM138; format: functional
[6] = Toxicity in po dosed rat; format: organism-based; conditions: in vivo
[7] = Cytotoxicity against human skin fibroblast cells; format: cell-based
Leishmania infantum [8] = assay: Antileishmanial activity against Leishmania infantum MHOM/ES/2007/DP532JFJ infected in mouse BMDM cells assessed as reduction in infection at 150 uM after 48 hrs; format: functional
Procedure, shortened: (§6)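 Mouse bone-marrow macrophages were differentiated with L929-conditioned medium and plated with coverslips. They were infected with stationary-phase promastigotes at a 10:1 parasite:macrophage ratio. Compound (25–1000 μM, 0.5% DMSO) was added for 48 h, at least in triplicate. Cells were Giemsa-stained and the percentage infected (≥1 amastigote) was counted by microscopy. Reduction was calculated relative to untreated or diluent wells.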

Leishmania donovani [9] = assay: Antileishmanial activity against Leishmania donovani MHOM/IN/00/LEM138 infected in mouse BMDM cells assessed as reduction in infection at 150 uM after 48 hrs; format: functional; conditions: MHOM/IN/00/LEM138, BMDM; procedure, shortened: as §6
Leishmania infantum [10] = assay: Antileishmanial activity against Leishmania infantum promastigotes; format: functional, organism-based
[11] = Cytotoxicity against mouse L929 cells assessed as survival rate at 25 to 250 uM after 72 hrs by trypan blue assay; format: cell-based; conditions: read-out: Survival
Procedure, shortened: (§7)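 Trypan Blue exclusion assay. BMDM (4 × 10^5/well) or L929 fibroblasts (5 × 10^4/well) incubated 72 h with 25–1000 μM compound, with DMSO diluent controls. Cells then mixed 1:1 with 0.4% Trypan Blue and live and dead cells counted in a hemocytometer. Survival ratio calculated against controls at each concentration.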

[12] = Cytotoxicity against mouse L929 cells assessed as survival rate at 500 uM after 72 hrs by trypan blue assay; format: cell-based; conditions: read-out: Survival; procedure, shortened: as §7
[13] = Cytotoxicity against mouse L929 cells assessed as survival rate at 1000 uM after 72 hrs by trypan blue assay; format: cell-based; conditions: read-out: Survival; procedure, shortened: as §7
Mus musculus [14] = assay: Toxicity in ICR (CD1) mouse assessed as histological changes at 200 mg/kg, po; format: organism-based; conditions: in vivo
Procedure, shortened: (§8)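 Mice were given daily oral doses of 50, 200 or 1000 mg/kg in olive oil for 14 days, alongside a noninfected healthy reference group. Animals were weighed weekly and checked for stress, pain, cutaneous signs and diarrhea. After sacrifice, spleen and liver were weighed, plasma biochemical and enzymatic values were assessed, and tissue sections were examined by light microscopy.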

Mus musculus [15] = assay: Toxicity in ICR (CD1) mouse at 1000 mg/kg, po; format: organism-based; conditions: in vivo; procedure, shortened: as §8
Leishmania infantum [16] = assay: Antileishmanial activity against Leishmania infantum promastigotes infected in ICR (CD1) mouse assessed as reduction in parasite load in spleen at 200 mg/kg, po dosed daily starting 28 days after infection for 14 days by real-time PCR co-treated with 104 mg Sb'v/kg/day, ip meglumine antimoniate for 14 days; format: functional, organism-based
Procedure, shortened: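 Female 4–6-week-old Balb/c mice received 10^7 stationary-phase L. infantum promastigotes ip, in groups of seven. From day 28 they were dosed orally each day for 14 days in olive oil; meglumine antimoniate 104 mg SbV/kg was given ip. Spleen and liver load was measured by L. infantum-specific qPCR in triplicate against a calibration curve, as parasites/mg, and reduction was taken versus untreated mice.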

[17] = Cytotoxicity against ICR(CD1) BMDM assessed as survival rate at 25 to 250 uM after 72 hrs by trypan blue assay; conditions: mouse; procedure, shortened: as §7
Leishmania amazonensis = assay: Antileishmanial activity against Leishmania amazonensis MHOM/BR/76/MA-76 intracellular amastigotes infected in BALB/c mouse peritoneal macrophages incubated for 24 hrs by Giemsa staining based light microscopy; format: functional, organism-based; conditions: MHOM/BR/76/MA-76, 24 h
[18] = Cytotoxicity against mouse J774.G8 cells assessed as reduction in cell viability incubated for 24 hrs by MTT assay; format: cell-based
Mus musculus [19] = assay: Toxicity in Balb/c mouse assessed as histological changes at 50 mg/kg, po; conditions: in vivo
Mus musculus [20] = assay: Toxicity in Balb/c mouse assessed as changes in plasma enzymatic changes at 50 and 200 mg/kg, po; conditions: in vivo
Mus musculus [21] = assay: Toxicity in Balb/c mouse assessed as changes in plasma biochemical changes at 50 and 200 mg/kg, po; conditions: in vivo
Leishmania infantum [22] = assay: Antileishmanial activity against Leishmania infantum promastigotes infected in Balb/c mouse assessed as parasite load in liver at 200 mg/kg, po dosed daily starting 28 days after infection for 14 days by real-time PCR
Leishmania infantum [23] = assay: Antileishmanial activity against Leishmania infantum promastigotes infected in Balb/c mouse assessed as parasite load in spleen at 200 mg/kg, po dosed daily starting 28 days after infection for 14 days by real-time PCR
Leishmania infantum [24] = assay: Antileishmanial activity against Leishmania infantum promastigotes infected in Balb/c mouse assessed as reduction parasite load in liver at 50 mg/kg, po dosed daily starting 28 days after infection for 14 days by real-time PCR relative to control
Leishmania infantum [25] = assay: Antileishmanial activity against Leishmania infantum promastigotes infected in Balb/c mouse assessed as reduction parasite load in spleen at 50 mg/kg, po dosed daily starting 28 days after infection for 14 days by real-time PCR relative to control
L929 [26] = assay: as §2; format: cell-based; conditions: l929, 72 h; procedure, shortened: as §3
L929 [27] = assay: as §4; format: functional
L929 [28] = assay: as §5; format: functional
Leishmania infantum [29] = assay: Antileishmanial activity against Leishmania infantum promastigotes infected in ICR (CD1) mouse assessed as parasite load in spleen at 104 mg Sb'v/kg, ip dosed daily starting 28 days after infection for 14 days by real-time PCR; format: functional, organism-based
Leishmania infantum [30] = assay: Antileishmanial activity against Leishmania infantum promastigotes infected in ICR (CD1) mouse assessed as parasite load in liver at 104 mg Sb'v/kg, ip dosed daily starting 28 days after infection for 14 days by real-time PCR; format: functional, organism-based
Leishmania infantum [31] = assay: Antileishmanial activity against Leishmania infantum promastigotes infected in ICR (CD1) mouse assessed as reduction in parasite load in liver at 104 mg Sb'v/kg, ip dosed daily starting 28 days after infection for 14 days by real-time PCR relative to control; format: functional, organism-based
Leishmania infantum [32] = assay: Antileishmanial activity against Leishmania infantum promastigotes infected in ICR (CD1) mouse assessed as reduction in parasite load in spleen at 104 mg Sb'v/kg, ip treated 28 days after infection for 14 days by real-time PCR relative to control; format: functional, organism-based
[33] = Leishmania infantum, MHOM/ES/2007/DP532JFJ, BMDM, 48 h
[34] = Leishmania donovani, MHOM/IN/00/LEM138, BMDM, 48 h

Molecule: N=C(N)c1ccc(OCCCCCOc2ccc(C(=N)N)cc2)cc1.O=S(=O)(O)CCO
- IC50 (Leishmania infantum [1]; [33]): 1.5 µM
- IC50 (Leishmania donovani [2]; [34]): 0.88 µM
- CC50 at 72 h [3]: 6.1 µM
- Ratio CC50/IC50 [4]: 4
- Ratio CC50/IC50 [5]: 7

Molecule: CC(C)=CCC[C@@](C)(O)[C@@H]1CC=C(C)CC1
- IC50 (Leishmania infantum [1]; [33]): 56.9 µM
- IC50 (Leishmania donovani [2]; [34]): 39.4 µM
- CC50 at 72 h [3]: > 1000 µM
- Ratio CC50/IC50 [4]: >17
- Ratio CC50/IC50 [5]: >25
- LD50 [6]: 14000 mg/kg
- CC50 [7]: > 150 µM
- inhibition at 150 µM (Leishmania infantum [8]): 85%
- inhibition at 150 µM (Leishmania donovani [9]): 89%
- IC50 (Leishmania infantum [10]): 49 µM
- viability at 72 h, up to 250 µM [11]: 100%
- viability at 72 h, 500 µM [12]: 86.7%
- viability at 72 h, 1000 µM [13]: 62.3%
- Activity (Mus musculus [14]): Non-toxic
- Activity (Mus musculus [15]): Non-toxic
- inhibition (Leishmania infantum [16]): inactive
- Activity [17]: Non-toxic
- IC50 (Leishmania amazonensis): 48 µM
- CC50 at 24 h [18]: 452 µM
- Activity (Mus musculus [19]): Non-toxic
- Activity (Mus musculus [20]): Non-toxic
- Activity (Mus musculus [21]): Non-toxic
- inhibition (Leishmania infantum [22]): Active
- inhibition (Leishmania infantum [23]): Active
- inhibition (Leishmania infantum [24]): Active
- inhibition (Leishmania infantum [25]): Active

Molecule: MEGLUMINE ANTIMONATE [listing 1 of 2 here]
- IC50 (Leishmania infantum [1]; bmdm): 144 µM
- IC50 (Leishmania donovani [2]; bmdm): 96.4 µM
- CC50 (L929 [26]): 273 µM

Molecule: MEGLUMINE ANTIMONATE [listing 2 of 2 here]
- Ratio CC50/IC50 (L929 [27]): 2
- Ratio CC50/IC50 (L929 [28]): 3
- inhibition (Leishmania infantum [29]): Active
- inhibition (Leishmania infantum [30]): Active
- Activity (Leishmania infantum [31]): Active
- inhibition (Leishmania infantum [32]): inactive
